# PubChem BioAssay AID504450 (Broad Institute, 2011)
# Records with an inconclusive call do not appear. Calls of active or inactive are those of the source.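 Rule for the calls: active = signal falls, and half-maximal potency stays within ten times the top tested dose in every run; inconclusive = runs disagree, or a flat partial drop, or a poor fit; inactive = inactive every run, flat, wrong way or too weak.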
# Test system: HMLE_sh_eGFP viability, CellTiter-Glo luminescence, 72 h
# Test: cytotoxicity in HMLE_sh_eGFP control cells, dose response, counter-screen for breast cancer stem cell project, cell-based, luminescence, powder samples, set 4 (AID 504450)
# Conditions: not given
# In short: (§1)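 Material: HMLE breast epithelial cells expressing shRNA against eGFP (counterscreen line). Amount: 2000 cells/well. Compound dosing: 100 nL pinned compound. Incubation: compound exposure about 70-74 h at 37 °C, 5% CO2. Signal: CellTiter-Glo ATP luminescence, reagent diluted 1:3 in PBS, 12 min incubation. Benchmarks: DMSO neutral, puromycin positive.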
row,Compound,AC50 [µM]
1,Cc1csc(NC(=O)c2ccc(COc3ccc(Cl)cc3)o2)n1,13
2,Cc1csc(NC(=O)c2ccc(COc3ccc(OC(F)(F)F)cc3)o2)n1,13.2
3,O=C(COc1ccc(Cl)cc1Br)N/N=C/c1ccc[nH]1,20.9
4,COc1cccc(OCc2ccc(C(=O)Nc3nc(C)cs3)o2)c1,1.59
5,Cc1csc(NC(=O)c2ccc(COc3ccc(F)cc3)o2)n1,28.5
6,COc1ccccc1OCc1ccc(C(=O)Nc2nc(C)cs2)o1,8.54
7,Cc1csc(NC(=O)c2ccc(COc3cccc(F)c3)o2)n1,21.5
8,Cc1csc(NC(=O)c2ccc(COc3ccccc3C(F)(F)F)o2)n1,0.057
9,Cc1csc(NC(=O)c2ccc(COc3cccc(C(F)(F)F)c3)o2)n1,23.5
10,O=C(Nc1ccccn1)c1ccc(COc2ccccc2)o1,29.7
11,Cc1csc(NC(=O)c2ccc(COc3ccccc3Cl)o2)n1,0.163
12,O=C(Nc1nc2cccc(Cl)c2s1)c1ccc(COc2ccccc2)o1,9.36
13,Cc1csc(NC(=O)c2ccc(COc3ccccc3OC(F)(F)F)o2)n1,0.38
14,Cc1csc(NC(=O)c2ccc(COc3cccc(Cl)c3)o2)n1,6.6
15,O=C(N/N=C/c1ccc[nH]1)C1COc2cc3ccccc3cc2O1 (stereo not drawn),18.9
16,O=C(/C=C/c1cccc(Cl)c1)NC1=NCCS1,21.5
17,CC(C)c1ccc(/C=C/C(=O)Nc2nccs2)cc1,7.26

row,Compound,AC50 [µM]
1,CC(C)c1ccc(/C=C/C(=O)Nc2nncs2)cc1,9.97
2,Cc1csc(NC(=O)c2ccc(COc3ccc(C(F)(F)F)cc3)o2)n1,2.92
3,CC(C)(C)c1ccc(C2CC2C(=O)N/N=C/c2ccc[nH]2)cc1 (stereo not drawn),2.14
4,Cc1csc(NC(=O)c2ccc(COc3ccccc3C#N)o2)n1,3.69
5,CC(C)c1ccc(/C=C/C(=O)NCc2ccccc2)cc1,13.2
6,CC(C)c1ccc(/C=C/C(=O)N(C)Cc2ccccc2)cc1,9.01
7,Cc1csc(NC(=O)c2ccc(COc3ccccc3F)o2)n1,0.151
8,CC(C)c1ccc(/C=C/C(=O)Nc2ccccn2)cc1,14.8
9,Cc1csc(NC(=O)c2ccc(COc3cccc(OC(F)(F)F)c3)o2)n1,4.4
10,CC(C)(C)c1ccc(/C=C/C(=O)NC2=NCCS2)cc1,20.6
11,O=C(COc1ccc2ccccc2c1Br)N/N=C/c1ccc[nH]1,3.03
12,CC[C@@H](C(=O)O)C1CC[C@H](C)C([C@@H](C)[C@H](O)[C@H](C)C(=O)[C@H](CC)C2O[C@]3(C=C[C@@H](O)[C@]4(CC[C@@](C)(C5CC[C@](O)(CC)[C@H](C)O5)O4)O3)[C@H](C)C[C@@H]2C)O1 (stereo partly drawn),0.007
13,Cc1csc(NC(=O)c2ccc(COc3ccc(C#N)cc3)o2)n1,12.7
14,CC(C)c1ccc(/C=C/C(=O)Nc2nccn2C)cc1,5.97
15,O=C(CSc1cc(Cl)ccc1Cl)N/N=C/c1ccc[nH]1,18
16,O=C(COc1ccc2c(c1)OCO2)N/N=C/c1ccc[nH]1,20.9
17,Cc1csc(NC(=O)c2ccc(COc3cccc(C#N)c3)o2)n1,15.4

# Test system: not listed separately
# Test: as above
# Conditions: HMLE_sh_eGFP viability, CellTiter-Glo luminescence, 72 h; at 30 µM (top of the series)
# In short: as §1
row,Compound,"activity change, negative = viability loss"
1,O=C(NC1=NCCS1)C1CC1c1ccccc1 (stereo not drawn),7.45% (inactive)
2,O=C(COc1c(Cl)cc(Cl)cc1Cl)N/N=C/c1ccn[nH]1,0.468% (inactive)
3,O=C(COc1ccc(Cl)cc1Cl)N/N=C/c1ccn[nH]1,6.79% (inactive)
4,COc1cccc(/C=C/C(=O)NC2=NCCS2)c1,1.9% (inactive)
5,O=C(Nc1nccs1)c1ccc(COc2ccccc2)o1,5.29% (inactive)
6,O=C(c1ccc(COc2ccccc2)o1)N1CCOCC1,5.39% (inactive)
7,O=S(=O)(/C=C/c1ccccc1)NC1=NCCS1,19.6% (inactive)
8,O=C(NC1=NCCS1)/C(F)=C/c1ccccc1,13.9% (inactive)
9,COc1ccccc1OCC(=O)N/N=C/c1ccc[nH]1,14.8% (inactive)
10,C/C(=C\c1ccccc1)C(=O)NC1=NCCS1,12% (inactive)
11,Cc1ccc(C)c(OCC(=O)N/N=C/c2ccc[nH]2)c1,-10.1% (inactive)
12,O=C(/C=C/c1ccc(Cl)cc1)NC1=NCCS1,-4.58% (inactive)
13,O=C(/C=C/c1ccc(C(F)(F)F)cc1)NC1=NCCS1,11.7% (inactive)
14,O=C(N/N=C/c1ccn[nH]1)c1cc2ccccc2o1,16.4% (inactive)
15,CC(C)c1ccc(/C=C/C(=O)Nc2ncc[nH]2)cc1,-18.2% (inactive)
16,Cc1cccc(C)c1OCC(=O)N/N=C/c1ccc[nH]1,8.5% (inactive)
17,O=C(N/N=C/c1ccc[nH]1)C1CC1c1ccccc1 (stereo not drawn),-2.24% (inactive)
18,Cc1csc(NC(=O)c2ccc(CO)o2)n1,13.5% (inactive)
19,Cn1ccnc1NC(=O)c1ccc(COc2ccccc2)o1,-18.4% (inactive)
